Assay [1] is described as follows: Compound was tested for inhibitory activity against DNA pol III of Bacillus subtilis. The essentials: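 Homogeneous recombinant B. subtilis DNA pol III was assayed on activated calf thymus DNA. Apparent Ki was determined with a truncated assay lacking the competitor dGTP. Values are the average of three independent experiments.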
The subject of another assay is Bacillus subtilis. The assay is described as follows: Minimum inhibitory concentration against Bacillus subtilis. It is filed as functional. The essentials: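 Test organism was penicillin-sensitive B. subtilis strain BD54. A log-phase culture was diluted to 10^4 cells/mL in Luria broth. Inhibitors in DMSO were added at 0–100 µM, with final DMSO at 1%. Cultures were incubated 24 h at 37 °C and growth was scored by eye. MIC is the lowest concentration with no apparent growth, averaged over three independent experiments.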

For assay [2], the target named is DNA polymerase III (Bacillus subtilis). Briefly: Compound was tested for inhibitory activity against DNA polymerase III of Bacillus subtilis.

In brackets after ≈: the same amount, converted by molar mass.

Take `CCc1cc(Nc2cc(=O)n(CCOC)c(=O)[nH]2)ccc1C`: in assay [1], the Ki (as a rule, the equilibrium dissociation constant of an inhibitor or competing ligand from its target) was 580 nM. The MIC – broadly, the smallest concentration in the dilution series that meets the test's criterion for growth inhibition – with Bacillus subtilis was found to be 3 µM (≈ 0.91 µg/mL).
For `CCc1cc(Nc2cc(=O)n(CCCOC)c(=O)[nH]2)ccc1C`, the Ki in assay [1] is 1000 nM. For the same compound, in the assay with Bacillus subtilis, the MIC was determined as 1.5 µM (≈ 0.476 µg/mL).
Take `C=CCn1c(=O)cc(Nc2ccc(C)c(CC)c2)[nH]c1=O`: the inhibition constant (Ki) in assay [1] worked out at 210 nM. Moreover, the lowest concentration to inhibit growth in the assay on Bacillus subtilis (MIC) was 1.5 µM (≈ 0.428 µg/mL).
The like results for `Cn1c(=O)cc(Nc2ccc3c(c2)CCC3)[nH]c1=O` were, in that order, 1340 nM and 5 µM (≈ 1.29 µg/mL).
Take `Oc1cc(Nc2ccc3c(c2)CCC3)nc(O)n1`: in assay [1], affinity was put at a Ki of 1200 nM. For the same compound, the MIC against Bacillus subtilis is 30 µM (≈ 7.3 µg/mL).
Take `CCc1cc(Nc2cc(=O)n(CC)c(=O)[nH]2)ccc1C`: in the assay on Bacillus subtilis, 1.5 µM (≈ 0.41 µg/mL) was the least that counted as inhibitory (MIC). In assay [2], this compound had a Ki of 120 nM.
`CCCCCCn1c(=O)cc(Nc2ccc3c(c2)CCC3)[nH]c1=O` had a Ki in assay [1] of 240 nM. This compound displayed an MIC in the assay with Bacillus subtilis of more than 100 µM.
The like results for `C=CCn1c(=O)cc(Nc2ccc3c(c2)CCC3)[nH]c1=O` were, in that order, 380 nM and 3 µM (≈ 0.85 µg/mL).
For `CCCn1c(=O)cc(Nc2ccc3c(c2)CCC3)[nH]c1=O`, the MIC in the assay with Bacillus subtilis came out at 11 µM (≈ 3.14 µg/mL). For the same compound, the Ki in assay [2] stood at 310 nM.
For the compound `CCn1c(=O)cc(Nc2ccc3c(c2)CCC3)[nH]c1=O`, in assay [1], the Ki was found to be 310 nM. The compound further gave an MIC against Bacillus subtilis of 3 µM (≈ 0.814 µg/mL).
For the compound `CCCCn1c(=O)cc(Nc2ccc3c(c2)CCC3)[nH]c1=O`, the MIC in the assay on Bacillus subtilis was found to be 3 µM (≈ 0.898 µg/mL). The compound further showed a Ki in assay [2] of 90 nM.
The compound `CCc1cc(Nc2cc(O)nc(O)n2)ccc1C` displayed a Ki in assay [1] of 1000 nM. In addition, in the assay with Bacillus subtilis, the lowest concentration to inhibit growth (MIC) was 30 µM (≈ 7.36 µg/mL).
The like results for `CCc1cc(Nc2cc(=O)n(CCO)c(=O)[nH]2)ccc1C` were, in that order, 590 nM and 3 µM (≈ 0.868 µg/mL).
For the compound `CCc1cc(Nc2cc(=O)n(CCCO)c(=O)[nH]2)ccc1C`, the Ki in assay [1] was determined as 730 nM. Besides, in the assay on Bacillus subtilis, the lowest concentration to inhibit growth (MIC) was 3 µM (≈ 0.91 µg/mL).

For the origin of these results see ChEMBL document CHEMBL1132233, “6-Anilinouracil-based inhibitors of Bacillus subtilis DNA polymerase III: antipolymerase and antimicrobial structure-activity relationships based on substitution at uracil N3” (J Med Chem, 1999).
